Data taken from ChEMBL document CHEMBL1629652, “Immobilization reduces the activity of surface-bound cationic antimicrobial peptides with no influence upon the activity spectrum” (Antimicrob Agents Chemother, 2009).
≈ marks a conversion by molar mass, not a printed value. Where a SMILES comes first, the peptide text is derived from it.

What was measured:
Bacillus subtilis [1] = assay: Bactericidal activity against Bacillus subtilis DSM 347 after 24 hrs; format: functional; details: DSM 347, 24 h
How it was run: (§1)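 MBC: after the 17 h LB broth dilution growth assay (1.6 x 10^6 cells/ml, 37°C, shaking), 200 µl from wells at or above the MIC was spread on LB agar. Plates were incubated 24 h at 37°C and colonies counted. MBC is the lowest concentration giving no colonies. Triplicate.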

[2] = Cytotoxicity against human RBC assessed as hemolytic activity after 30 mins by spectrophotometry; format: cell-based; details: erythrocyte, 0.5 h
How it was run: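 Human RBCs were washed in 10 mM Tris, 150 mM NaCl, pH 7.4 and incubated at 2.5 x 10^8 cells/ml with peptide in 1 ml buffer for 30 min with gentle shaking. Samples were ice-cooled and centrifuged (2,000 x g, 4°C, 5 min); supernatant was diluted in 0.5% NH4OH and read at OD540. 0.5% NH4OH served as 100% lysis. EC25 was taken from dose-response curves.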

Escherichia coli [3] = assay: Bactericidal activity against Escherichia coli DH5[alpha] after 24 hrs; format: functional; how it was run: as §1
Escherichia coli [4] = assay: Antimicrobial activity against Escherichia coli DH5[alpha] after 17 hrs; format: functional
How it was run: (§2)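 Mid-log cells (OD600 0.4 to 0.5, grown in LB at 37°C, 180 rpm) in LB at 1.6 x 10^6 cells/ml. Soluble peptides were tested in microtiter wells at 100 to 0.05 µM (twofold dilutions). Resin-bound peptides were tested in tubes at 0.5 to 80 mg/ml resin with horizontal shaking. Incubation 37°C, 180 rpm; A600 read at 17 h; triplicate. Resin MICs were converted to mM using peptide loading per mg resin.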

Bacillus subtilis [5] = assay: Antimicrobial activity against Bacillus subtilis DSM 347 after 17 hrs; format: functional; details: DSM 347, 17 h; how it was run: as §2

Row | MIC (Escherichia coli [4]) | MIC (Bacillus subtilis [5]) | Compound | MBC (Bacillus subtilis [1]) | EC25 [2] | MBC (Escherichia coli [3])
1 | 0.8 µM (≈ 2.01 µg/mL) | 1.6 µM (≈ 4.02 µg/mL) | CC[C@H](C)[C@H](NC(=O)CN)C(=O)NCC(=O)N[C@@H](CCCCN)C(=O)N[C@@H](Cc1ccccc1)C(=O)N[C@H](C(=O)N[C@@H](Cc1cnc[nH]1)C(=O)N[C@@H](C)C(=O)N[C@H](C(=O)N[C@@H](CCCCN)C(=O)N[C@@H](CCCCN)C(=O)N[C@@H](Cc1c[nH]c2ccccc12)C(=O)NCC(=O)N[C@@H](CCCCN)C(=O)N[C@H](C(=O)N[C@@H](Cc1ccccc1)C(=O)N[C@H](C(=O)NCC(=O)N[C@@H](CCC(=O)O)C(=O)N[C@H](C(=O)N[C@@H](C)C(=O)N[C@@H](CCCCN)C(=O)N[C@@H](CO)C(N)=O)[C@@H](C)CC)[C@@H](C)CC)[C@@H](C)O)C(C)C)[C@@H](C)CC (H-GIGKFIHAVKKWGKTFIGEIAKS-NH2) | 1.6 µM (≈ 4.02 µg/mL) | 334 µM | 0.8 µM (≈ 2.01 µg/mL)
2 | 1.6 µM (≈ 3 µg/mL) | 0.8 µM (≈ 1.5 µg/mL) | CC(C)C[C@H](NC(=O)[C@H](C)NC(=O)[C@H](CCCCN)NC(=O)[C@H](CC(C)C)NC(=O)[C@H](C)NC(=O)[C@H](CC(C)C)NC(=O)[C@H](CCCCN)NC(=O)[C@H](CC(C)C)NC(=O)[C@H](C)NC(=O)[C@H](CC(C)C)NC(=O)[C@@H](N)CCCCN)C(=O)N[C@@H](CCCCN)C(=O)N[C@@H](C)C(=O)N[C@@H](C)C(=O)N[C@@H](CC(C)C)C(=O)N[C@@H](CCCCN)C(=O)N[C@@H](CC(C)C)C(=O)N[C@@H](C)C(N)=O | 0.8 µM (≈ 1.5 µg/mL) | 13.1 µM | 1.6 µM (≈ 3 µg/mL)
3 | 3.1 µM (≈ 7.93 µg/mL) | 1.6 µM (≈ 4.09 µg/mL) | CC[C@H](C)[C@H](NC(=O)CNC(C)=O)C(=O)NCC(=O)N[C@@H](CCCCN)C(=O)N[C@@H](Cc1ccccc1)C(=O)N[C@H](C(=O)N[C@@H](Cc1cnc[nH]1)C(=O)N[C@@H](C)C(=O)N[C@H](C(=O)N[C@@H](CCCCN)C(=O)N[C@@H](CCCCN)C(=O)N[C@@H](Cc1c[nH]c2ccccc12)C(=O)NCC(=O)N[C@@H](CCCCN)C(=O)N[C@H](C(=O)N[C@@H](Cc1ccccc1)C(=O)N[C@H](C(=O)NCC(=O)N[C@@H](CCC(=O)O)C(=O)N[C@H](C(=O)N[C@@H](C)C(=O)N[C@@H](CCCCN)C(=O)N[C@@H](CO)C(N)=O)[C@@H](C)CC)[C@@H](C)CC)[C@@H](C)O)C(C)C)[C@@H](C)CC (Ac-GIGKFIHAVKKWGKTFIGEIAKS-NH2) | 1.6 µM (≈ 4.09 µg/mL) | > 400 µM | 3.1 µM (≈ 7.93 µg/mL)
4 | 12.5 µM (≈ 24 µg/mL) | 0.8 µM (≈ 1.53 µg/mL) | CC(=O)N[C@@H](CCCCN)C(=O)N[C@@H](CC(C)C)C(=O)N[C@@H](C)C(=O)N[C@@H](CC(C)C)C(=O)N[C@@H](CCCCN)C(=O)N[C@@H](CC(C)C)C(=O)N[C@@H](C)C(=O)N[C@@H](CC(C)C)C(=O)N[C@@H](CCCCN)C(=O)N[C@@H](C)C(=O)N[C@@H](CC(C)C)C(=O)N[C@@H](CCCCN)C(=O)N[C@@H](C)C(=O)N[C@@H](C)C(=O)N[C@@H](CC(C)C)C(=O)N[C@@H](CCCCN)C(=O)N[C@@H](CC(C)C)C(=O)N[C@@H](C)C(N)=O | 0.8 µM (≈ 1.53 µg/mL) | 9.1 µM | 12.5 µM (≈ 24 µg/mL)
